Assay type in all cases: functional
One test has as its system Aspergillus fumigatus. The test is described as follows: Antifungal activity against Aspergillus fumigatus ATCC 26934. In short, it runs like this: (§1)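 Broth microdilution per CLSI M38-A2 in RPMI-1640 with MOPS at pH 7.0. Inoculum 1-5 × 10^3 CFU/mL, with twofold compound dilutions spanning 250-0.24 µg/ml (final DMSO <1%). Plates incubated at 35 °C, moist and dark, and read when the control fungus had grown. MIC is total growth inhibition. MFC comes from subculturing clear wells in duplicate onto SDA.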

The test system of another test is Aspergillus flavus. The test is described as follows: Antifungal activity against Aspergillus flavus ATCC 9170. In short, it runs like this: as §1
A further test concerns Saccharomyces cerevisiae. The test is described as follows: Antifungal activity against Saccharomyces cerevisiae ATCC 9763. In short, it runs like this:
(§2)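 CLSI M27-A3 broth microdilution in RPMI-1640 buffered to pH 7.0 with MOPS. Inoculum 1-5 × 10^3 CFU/mL. Compound twofold dilutions from 250 to 0.24 µg/ml, final DMSO <1%. Incubated at 35 °C in a moist, dark chamber and read at 48 h. MIC is the lowest concentration giving total growth inhibition. For MFC, 5 µL from clear wells was plated in duplicate on SDA; MFC is the lowest concentration with no growth.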

The test system of the next test is Trichophyton rubrum. The test is described as follows: Antifungal activity against Trichophyton rubrum C 113 2000. In short, it runs like this: (§3)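 Dermatophytes tested by CLSI M38-A2 microdilution in MOPS-buffered RPMI-1640 at pH 7.0. Inoculum 1-5 × 10^3 CFU/mL; compounds 250 to 0.24 µg/ml in twofold steps, final DMSO <1%. Incubated at 28 °C in a moist, dark chamber and read according to control growth. MIC is the lowest concentration with complete inhibition. MFC is the lowest concentration with no growth after duplicate subculture on SDA.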

The subject of test [1] is Trichophyton mentagrophytes. The test is described as follows: Antifungal activity against Trichophyton mentagrophytes ATCC 9972. In short, it runs like this:
as §3

The subject of another test is Candida albicans. The test is described as follows: Antifungal activity against Candida albicans ATCC 10213. In short, it runs like this: as §2
For the next test, the system named is Aspergillus niger. The test is described as follows: Antifungal activity against Aspergillus niger ATCC 9029. In short, it runs like this: as §1
The next test concerns Candida tropicalis. The test is described as follows: Antifungal activity against Candida tropicalis C 131 2000. In short, it runs like this:
as §2

The test system of a further test is Cryptococcus neoformans. The test is described as follows: Antifungal activity against Cryptococcus neoformans ATCC 32264. In short, it runs like this: as §2
Another test relates to Nannizzia gypsea. The test is described as follows: Antifungal activity against Microsporum gypseum C 115 2000. In short, it runs like this: as §3

Molecules are shown by their SMILES. Converted amounts (≈) assume the structure as drawn.

Consider `CC1=CC(O)N(CCCc2ccccc2)C1=O` (centres undefined), for which the MFC (against Aspergillus fumigatus; against Aspergillus flavus; against Saccharomyces cerevisiae; with Trichophyton rubrum; in test [1]; in the test on Candida albicans) was more than 250 µg/mL throughout. Besides, the minimal fungicidal concentration (MFC) with Aspergillus niger, against Candida tropicalis, against Cryptococcus neoformans and in the test on Nannizzia gypsea was more than 250 µg/mL throughout. In addition, the MIC (in the test with Aspergillus fumigatus; against Aspergillus flavus; in the test with Saccharomyces cerevisiae; in the test with Trichophyton rubrum; in test [1]; against Candida albicans) was more than 250 µg/mL in each case. Moreover, the MIC against Aspergillus niger, against Candida tropicalis, in the test on Cryptococcus neoformans and with Nannizzia gypsea was more than 250 µg/mL throughout.

With `O=C1C=CC(O)N1CCCCc1ccccc1` (centres undefined), the MFC (commonly the lowest tested concentration that kills the fungus rather than only halting it) is more than 250 µg/mL in the test on Aspergillus fumigatus; more than 250 µg/mL in the test on Aspergillus flavus; more than 250 µg/mL against Saccharomyces cerevisiae; 250 µg/mL (≈ 1080 µM) in the test on Trichophyton rubrum; 125 µg/mL (≈ 540 µM) in test [1]; more than 250 µg/mL against Candida albicans. Besides, the MFC was more than 250 µg/mL in the test with Aspergillus niger, more than 250 µg/mL against Candida tropicalis, more than 250 µg/mL against Cryptococcus neoformans and 250 µg/mL (≈ 1080 µM) in the test on Nannizzia gypsea. Moreover, the minimum inhibitory concentration (MIC) (as a rule, the smallest concentration in the dilution series that meets the test's criterion for growth inhibition) against Aspergillus fumigatus is more than 250 µg/mL; against Aspergillus flavus, more than 250 µg/mL; against Saccharomyces cerevisiae it was more than 250 µg/mL; in the test with Trichophyton rubrum, 62.5 µg/mL (≈ 270 µM); in test [1], 62.5 µg/mL (≈ 270 µM); in the test on Candida albicans, more than 250 µg/mL. The MIC was more than 250 µg/mL against Aspergillus niger, more than 250 µg/mL against Candida tropicalis, 250 µg/mL (≈ 1080 µM) in the test on Cryptococcus neoformans and 125 µg/mL (≈ 540 µM) against Nannizzia gypsea.

Regarding `CC1=CC(O)N(CCc2ccccc2)C1=O` (centres undefined), the minimum fungicidal concentration (MFC) (against Aspergillus fumigatus; with Aspergillus flavus; against Saccharomyces cerevisiae; against Trichophyton rubrum; in test [1]; in the test with Candida albicans) was more than 250 µg/mL in each case. The MFC in the test on Aspergillus niger, against Candida tropicalis, against Cryptococcus neoformans and in the test with Nannizzia gypsea was more than 250 µg/mL in each case. Besides, the MIC (in the test with Aspergillus fumigatus; against Aspergillus flavus; in the test on Saccharomyces cerevisiae; with Trichophyton rubrum; in [1]; in the test on Candida albicans) was more than 250 µg/mL each time. Further, the MIC against Aspergillus niger, against Candida tropicalis, against Cryptococcus neoformans and against Nannizzia gypsea was more than 250 µg/mL throughout.

With `C[C@@H]1[C@H](O)[C@@H](C)/C=C/C=C/C=C/C=C/C=C/C=C/C=C/[C@H](O[C@@H]2O[C@H](C)[C@@H](O)[C@H](N)[C@@H]2O)C[C@@H]2O[C@](O)(C[C@@H](O)C[C@@H](O)[C@H](O)CC[C@@H](O)C[C@@H](O)CC(=O)O[C@H]1C)C[C@H](O)[C@H]2C(=O)O` [AMPHOTERICIN B], the MFC against Aspergillus fumigatus was determined as 0.97 µg/mL (≈ 1.05 µM); with Aspergillus flavus, 1.95 µg/mL (≈ 2.11 µM); in the test on Saccharomyces cerevisiae, 1.95 µg/mL (≈ 2.11 µM); with Trichophyton rubrum it was 0.24 µg/mL (≈ 0.26 µM); in test [1], 0.24 µg/mL (≈ 0.26 µM); against Candida albicans, 1.95 µg/mL (≈ 2.11 µM). Also, the MFC against Aspergillus niger was found to be 3.9 µg/mL (≈ 4.22 µM); with Candida tropicalis, 0.97 µg/mL (≈ 1.05 µM); in the test on Cryptococcus neoformans it was 0.97 µg/mL (≈ 1.05 µM); with Nannizzia gypsea, 0.48 µg/mL (≈ 0.519 µM). In addition, the MIC turned out to be 0.48 µg/mL (≈ 0.519 µM) against Aspergillus fumigatus; 0.48 µg/mL (≈ 0.519 µM) with Aspergillus flavus; 0.48 µg/mL (≈ 0.519 µM) in the test with Saccharomyces cerevisiae; 0.06 µg/mL (≈ 0.0649 µM) against Trichophyton rubrum; 0.06 µg/mL (≈ 0.0649 µM) in [1]; 0.97 µg/mL (≈ 1.05 µM) in the test on Candida albicans. Also, the MIC in the test with Aspergillus niger stood at 0.48 µg/mL (≈ 0.519 µM); in the test with Candida tropicalis, 0.48 µg/mL (≈ 0.519 µM); against Cryptococcus neoformans, 0.24 µg/mL (≈ 0.26 µM); against Nannizzia gypsea it was 0.12 µg/mL (≈ 0.13 µM).

Consider `CC1=CC(=O)N(c2ccccc2)C1O` (centres undefined), for which the minimal fungicidal concentration (MFC) (in the test with Aspergillus fumigatus; against Aspergillus flavus; against Saccharomyces cerevisiae; in the test with Trichophyton rubrum; in test [1]; against Candida albicans) was more than 250 µg/mL throughout. The MFC in the test on Aspergillus niger, against Candida tropicalis, against Cryptococcus neoformans and against Nannizzia gypsea was more than 250 µg/mL in each case. Besides, the MIC (against Aspergillus fumigatus; against Aspergillus flavus; against Saccharomyces cerevisiae; against Trichophyton rubrum; in [1]; in the test with Candida albicans) was more than 250 µg/mL throughout. In addition, the MIC was more than 250 µg/mL with Aspergillus niger, more than 250 µg/mL against Candida tropicalis, 250 µg/mL (≈ 1320 µM) in the test on Cryptococcus neoformans and more than 250 µg/mL against Nannizzia gypsea.

Turning to `CC1=C(C)C(=O)N(c2ccccc2)C1=O`, the MFC in the test with Aspergillus fumigatus was more than 250 µg/mL; against Aspergillus flavus, more than 250 µg/mL; against Saccharomyces cerevisiae, more than 250 µg/mL; against Trichophyton rubrum it was 125 µg/mL (≈ 621 µM); in test [1] it was 250 µg/mL (≈ 1240 µM); against Candida albicans it was more than 250 µg/mL. Besides, the MFC in the test on Aspergillus niger is more than 250 µg/mL; in the test on Candida tropicalis it was more than 250 µg/mL; in the test with Cryptococcus neoformans, 250 µg/mL (≈ 1240 µM); in the test with Nannizzia gypsea, more than 250 µg/mL. The MIC with Aspergillus fumigatus was more than 250 µg/mL; in the test with Aspergillus flavus, more than 250 µg/mL; against Saccharomyces cerevisiae, more than 250 µg/mL; in the test with Trichophyton rubrum it was 62.5 µg/mL (≈ 311 µM); in [1], 125 µg/mL (≈ 621 µM); with Candida albicans it was more than 250 µg/mL. Moreover, the MIC was more than 250 µg/mL with Aspergillus niger, more than 250 µg/mL against Candida tropicalis, 125 µg/mL (≈ 621 µM) against Cryptococcus neoformans and 250 µg/mL (≈ 1240 µM) against Nannizzia gypsea.

As for `CC1=CC(O)N(CCCCc2ccccc2)C1=O` (centres undefined), the MFC (against Aspergillus fumigatus; against Aspergillus flavus; against Saccharomyces cerevisiae; in the test with Trichophyton rubrum; in test [1]; with Candida albicans) was more than 250 µg/mL in each case. Moreover, the MFC with Aspergillus niger, against Candida tropicalis, in the test on Cryptococcus neoformans and with Nannizzia gypsea was more than 250 µg/mL throughout. Also, the MIC (in the test on Aspergillus fumigatus; in the test with Aspergillus flavus; against Saccharomyces cerevisiae; against Trichophyton rubrum; in test [1]; with Candida albicans) was more than 250 µg/mL each time. Further, the MIC in the test with Aspergillus niger, in the test on Candida tropicalis, against Cryptococcus neoformans and in the test with Nannizzia gypsea was more than 250 µg/mL throughout.

For the compound `O=C(O)/C=C\C(=O)NCc1ccccc1`, the minimal fungicidal concentration (MFC) (against Aspergillus fumigatus; against Aspergillus flavus; against Saccharomyces cerevisiae; in the test with Trichophyton rubrum; in [1]; against Candida albicans) was more than 250 µg/mL in each case. The MFC in the test with Aspergillus niger, in the test with Candida tropicalis, with Cryptococcus neoformans and with Nannizzia gypsea was more than 250 µg/mL throughout. Besides, the MIC with Aspergillus fumigatus was more than 250 µg/mL; with Aspergillus flavus, more than 250 µg/mL; in the test with Saccharomyces cerevisiae, 250 µg/mL (≈ 1220 µM); against Trichophyton rubrum, more than 250 µg/mL; in test [1] it was more than 250 µg/mL; in the test with Aspergillus niger it was more than 250 µg/mL. The MIC against Candida tropicalis, in the test on Cryptococcus neoformans and against Nannizzia gypsea was more than 250 µg/mL in each case.

Turning to `O=C1C(c2ccccc2)=C(c2ccccc2)C(=O)N1CCCc1ccccc1`, the MFC (against Aspergillus fumigatus; against Aspergillus flavus; in the test with Saccharomyces cerevisiae; against Trichophyton rubrum; in [1]; with Candida albicans) was more than 250 µg/mL in each case. The minimal fungicidal concentration (MFC) in the test with Aspergillus niger, against Candida tropicalis, in the test on Cryptococcus neoformans and against Nannizzia gypsea was more than 250 µg/mL in each case. Besides, the MIC (against Aspergillus fumigatus; in the test with Aspergillus flavus; with Saccharomyces cerevisiae; with Trichophyton rubrum; in test [1]; with Candida albicans) was more than 250 µg/mL in each case. For the same compound, the MIC against Aspergillus niger, in the test on Candida tropicalis, against Cryptococcus neoformans and in the test on Nannizzia gypsea was more than 250 µg/mL in each case.

In the case of `O=C1C=CC(O)N1CCCc1ccccc1` (centres undefined), the minimum fungicidal concentration (MFC) against Aspergillus fumigatus was 250 µg/mL (≈ 1150 µM); in the test with Aspergillus flavus, more than 250 µg/mL; in the test on Saccharomyces cerevisiae, 125 µg/mL (≈ 575 µM); in the test with Trichophyton rubrum it was 250 µg/mL (≈ 1150 µM); in test [1] it was 62.5 µg/mL (≈ 288 µM); in the test with Candida albicans, more than 250 µg/mL. The MFC against Aspergillus niger is more than 250 µg/mL; against Candida tropicalis, 250 µg/mL (≈ 1150 µM); in the test with Cryptococcus neoformans it was more than 250 µg/mL; against Nannizzia gypsea, 125 µg/mL (≈ 575 µM). The MIC amounted to 125 µg/mL (≈ 575 µM) in the test on Aspergillus fumigatus; 250 µg/mL (≈ 1150 µM) in the test on Aspergillus flavus; 62.5 µg/mL (≈ 288 µM) with Saccharomyces cerevisiae; 62.5 µg/mL (≈ 288 µM) in the test on Trichophyton rubrum; 31.2 µg/mL (≈ 144 µM) in test [1]; 62.5 µg/mL (≈ 288 µM) against Candida albicans. For the same compound, the MIC against Aspergillus niger was more than 250 µg/mL; against Candida tropicalis, 125 µg/mL (≈ 575 µM); against Cryptococcus neoformans, 62.5 µg/mL (≈ 288 µM); with Nannizzia gypsea, 62.5 µg/mL (≈ 288 µM).

Consider `O=C1CCC(=O)N1CCCCc1ccccc1`, for which the MFC (in the test with Aspergillus fumigatus; in the test on Aspergillus flavus; against Saccharomyces cerevisiae; with Trichophyton rubrum; in test [1]; in the test with Candida albicans) was more than 250 µg/mL each time. The MFC in the test with Aspergillus niger, against Candida tropicalis, in the test with Cryptococcus neoformans and against Nannizzia gypsea was more than 250 µg/mL in each case. Besides, the MIC (in the test on Aspergillus fumigatus; in the test with Aspergillus flavus; against Saccharomyces cerevisiae; in the test on Trichophyton rubrum; in test [1]; against Candida albicans) was more than 250 µg/mL throughout. The MIC against Aspergillus niger, with Candida tropicalis, against Cryptococcus neoformans and in the test with Nannizzia gypsea was more than 250 µg/mL each time.
